MrgX1 agonist – activates human MrgX1 receptor signaling; MrgX1-HEK293 cells, Fluo-4 calcium fluorescence, agonist mode; hits give high values; 0.44% of 310,000 active; B-score at 10 µM; AID 588627;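 active = calcium response B-score plate-corrected fluorescence ratio at least 3 library SD, with starting fluorescence B-score inside 5 SD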
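Test system: HEK293 cells stably expressing human MrgX1 receptor; Input: fifteen thousand cells per well; Dosing: compound delivered in addition one of three; Schedule: overnight seeding, then 1 h dark dye loading; Technique: Fluo-4 NW calcium fluorescence; Measure: B-scored fluorescence response ratio; Controls: positive and negative controls per plate.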
RGS4 pot – RGS4 potentiation or activation; HEK293 M3R/inducible RGS4, carbachol calcium flux Fluo4; hits give low values; B-score at 10 µM; 0.92% of 310,000 active;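 active = B-score of the integrated calcium signal more than 4 SD below the library mean, with starting fluorescence not abnormally high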;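 also: negative B-score means reduced calcium response which marks RGS4 activation or potentiation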
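Reagent: ECmax carbachol challenge; Test system: M3R-expressing HEK293 line, RGS4 induced by doxycycline; Schedule: overnight RGS4 induction, 30 min dye load 37 °C, 20 min compound RT; Detection: calcium dye Fluo4 fluorescence; Read-out: Agonist-evoked peak-minus-minimum fluorescence over baseline, integrated ratio, B score.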
MrgX1 antag – human MrgX1 receptor antagonism, primary screen | B-score at 10 µM | MRGX1-HEK293 calcium flux, Fluo-4, BAM8-22 antagonism; hits give low values | AID 588676 | 1.3% of 310,000 active;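 active = calcium-response B-score plate-corrected more than 3 library SD below zero, starting fluorescence within 5 deviations, no agonist response on first addition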;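 also: peak minus trough fluorescence over baseline after final BAM8-22 challenge near maximal dose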
RGS4 inh – human RGS4 inhibition. 0.45% of 310,000 active. B-score at 10 µM. P49798. HEK293 M3R/RGS4 inducible, Fluo-4 calcium flux; hits give high values; triggered by carbachol at its EC20;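 active = B-score, a plate-corrected calcium signal, over three deviations above library mean, with baseline fluorescence within five deviations of library mean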;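 also: RGS4 expression induced by doxycycline in cells with stable M3 receptor; B-score is computed from the integrated fluorescence ratio over baseline after carbachol; higher B-score means a larger calcium signal and so more RGS4 inhibition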
MrgX1 allo act – allosterically activates human MrgX1 receptor signaling; Q96LB2; MrgX1-HEK293, Fluo-4 calcium flux, FDSS; hits give high values; B-score at 10 µM; 0.63% of 310,000 active; AID 588675;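 active = plate-corrected calcium response at least 3 library SD above typical, normal starting fluorescence, not activating the receptor alone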;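 also: compound read alongside a low EC10 to EC30 dose of BAM8-22 agonist; peak minus trough fluorescence over baseline measured at the second addition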
Cl transport mod – modulates chloride dependent transport by human KCC2. Q9H2X9. KCC2 cells, thallium flux FluoZin-2 fluorescence. B-score of Tl+ flux slope (higher = more flux/activation; lower = inhibition) at 10 µM. 2.2% of 190,000 active. AID 1456;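 active = thallium flux slope and its plate-corrected score both differing from the plate sample mean at a set confidence after two filtering rounds, in either direction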;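 also: slope of fluorescence scaled to starting intensity during 10 to 20 s after thallium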
Large screens that a line does not name were inactive; ! = not active in a repeat. A selection: hits, their analogues and other compounds. The true share with any hit is near 4.7%.

CCOc1ccc2nc(NCCNC(=O)C(C)C)c(C)cc2c1	RGS4 pot -7.41
CC1CN(c2nc3ccccc3nc2SCC(=O)Nc2cccc(C(F)(F)F)c2)CC(C)O1 (centres undefined)	RGS4 pot -7.61 (no result: Cl transport mod)
CC1CCCCN1CC(=O)NC(c1ccccc1)c1ccccc1 (centres undefined)	RGS4 pot -7.3
COc1ccc(-c2noc3c2-c2nc(-c4ccc(C)cc4)sc2CC3)cc1	MrgX1 antag -4.6 (no result: Cl transport mod)
Cc1cc(CNC(=O)COC(=O)c2ccc(Cl)c(N)c2)cc(C)c1O	none (no result: Cl transport mod)
O=C(NCc1ccc(Cl)cc1)c1cc(=O)[nH]c2ccccc12	none (no result: Cl transport mod)
CN(C)CCNC(C(=O)Nc1cccc(C(F)(F)F)c1)c1ccccc1 (centres undefined)	RGS4 pot -7.1
O=C(CC12CC3CC(CC(Br)(C3)C1)C2)NC1CCCC1	none (no result: Cl transport mod)
CCN(CC)c1ccc(/C=N/n2c(-c3ccccc3Br)n[nH]c2=S)cc1	none
COCCNc1oc(/C=C/c2ccccc2OC)nc1S(=O)(=O)c1ccccc1	MrgX1 allo act 6.94 (no result: Cl transport mod)
Cc1cccc(C)c1OCC(O)Cn1c2ccccc2c2ccccc21 (centres undefined)	RGS4 pot -7.1
COC(=O)C1CCN(C(=O)/C(C)=C\c2ccccc2)CC1	none (no result: Cl transport mod)
CCN1CCN(c2c(Cl)cccc2NC(=O)c2ccc([N+](=O)[O-])o2)CC1	RGS4 pot -7.54 (no result: Cl transport mod)
C#CCOCCOCCOCCNc1nc(N2CCN(C(=O)CCCCCCCCCCNC(=O)[C@H](CCCCN)n3cc(C)nn3)CC2)nc(N2CCN(C(=O)CCCCCCCCCCNC(=O)[C@H](CCCN=C(N)N)n3cc(C[C@@H](C)CC)nn3)CC2)n1	MrgX1 agonist 104 (no result: RGS4 pot, RGS4 inh, Cl transport mod)
CCC(C)(C)NC(=O)C(c1ccco1)N(C(=O)Cn1nnc2ccccc21)c1ccc2c(c1)OCO2 (centres undefined)	MrgX1 allo act 8.89
OC(CCc1ccncc1)COc1ccccc1 (centres undefined)	none (no result: Cl transport mod)
CCOc1ccc(-c2c(C(=O)N/N=C/c3ccccc3)nnn2-c2nonc2N)cc1	none
COCCN(C(=O)CC1C(=O)NCCN1CC(c1ccccc1)c1ccccc1)C(C)C (centres undefined)	none (no result: Cl transport mod)
O=C1CCC(/C=C/c2ccccc2)=NN1Cc1ccccc1	MrgX1 allo act 10 (no result: Cl transport mod)
CCOC(=O)C1=C(C)N(c2ccccc2)C(=O)/C1=C\c1ccc(O)c(OC)c1	none
COc1cc(NC(=O)CN(C)C2CCCCC2)c(C)cc1[N+](=O)[O-]	MrgX1 antag -5.24
Oc1cc2c(c(Cl)c1O)CCNCC2c1ccccc1 (centres undefined)	none (no result: Cl transport mod)
COC1=C(c2ccccc2)C(=O)c2ccccc2C1=O	MrgX1 allo act 7.2
Cc1ccc(CN(Cc2cc3cccc(C)c3[nH]c2=O)C(=S)NCCCN(C)C)cc1	MrgX1 allo act 9.7
O=C(OC(C(=O)Nc1cc(Cl)cc(Cl)c1)c1ccccc1)C1=COCCO1 (centres undefined)	MrgX1 antag -5.3
COc1ccc(CCC(=O)NCCOc2ccccc2Cl)cc1	none (no result: Cl transport mod)
O=C(Nc1ccc(S(=O)(=O)Nc2cnc3ccccc3n2)cc1)c1ccc([N+](=O)[O-])cc1Cl	none (no result: Cl transport mod)
Cc1ccc(-n2nnnc2SCC(=O)NC2CCCc3ccccc32)c(C)c1 (centres undefined)	none
CCCCCCc1cc2cc(C(N)=O)c(=N)oc2cc1O	RGS4 pot -8.1
Cn1c(N)c(C(=O)COC(=O)c2cc(S(=O)(=O)N3CCCCC3)ccc2Cl)c(=O)n(C)c1=O	none
CCCN(Cc1ccccc1)C(=S)NC(=O)c1ccccc1[N+](=O)[O-]	Cl transport mod 69.5
Cc1ccc(C)c2c(SC(C)C(=O)NCc3ccco3)nc(-c3ccccc3)nc12 (centres undefined)	none
COc1ccc(/C=N/Nc2cc(C)nc3ccc(OC)cc23)c(OC)c1	RGS4 pot -7.68 (no result: Cl transport mod)
O=c1c(-c2nc3ccccc3o2)c2oc3ccccc3n2c2ccccc12	RGS4 pot -9.6 (no result: MrgX1 agonist, MrgX1 antag, MrgX1 allo act)
S=c1[nH]cnc2sc(-c3ccccc3)cc12	Cl transport mod 196
